TbMetRS inhib = Trypanosoma brucei MetRS inhibition; 360,000 compounds, 0.4% hits; AID 624268; inhibition, % at 11.9 µM; purified T. brucei MetRS, ATP depletion, Kinase-Glo luminescence;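 active = inhibition above a per-plate cutoff of the control wells' mean inhibition plus 3 SD, cut at about 5.5% in these data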;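 also: 0% = DMSO wells median and 100% = median of wells with control inhibitor compound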
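Test system: purified T. brucei MetRS enzyme. Also added: ATP, methionine and E. coli bulk tRNA substrates. Compound: 11.9 µM single point. Schedule: 15 min enzyme-compound preincubation, 2 h reaction, 10 min detection, 25 °C. Signal: luciferase luminescence of residual ATP, Kinase-Glo. Evaluation: percent inhibition versus plate control medians. Controls: DMSO wells, low control.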
PLC-gamma1 inh = blocks human PLC-gamma1 enzyme activity; P19174; purified PLC-gamma1, fluorogenic substrate, fluorescence; inhibition, % at 12.2 µM; 370,000 compounds, 0.84% hits; AID 720700; in the data active = inhibition above about 9.5%
Target sequence (P19174 whole entry, looked up): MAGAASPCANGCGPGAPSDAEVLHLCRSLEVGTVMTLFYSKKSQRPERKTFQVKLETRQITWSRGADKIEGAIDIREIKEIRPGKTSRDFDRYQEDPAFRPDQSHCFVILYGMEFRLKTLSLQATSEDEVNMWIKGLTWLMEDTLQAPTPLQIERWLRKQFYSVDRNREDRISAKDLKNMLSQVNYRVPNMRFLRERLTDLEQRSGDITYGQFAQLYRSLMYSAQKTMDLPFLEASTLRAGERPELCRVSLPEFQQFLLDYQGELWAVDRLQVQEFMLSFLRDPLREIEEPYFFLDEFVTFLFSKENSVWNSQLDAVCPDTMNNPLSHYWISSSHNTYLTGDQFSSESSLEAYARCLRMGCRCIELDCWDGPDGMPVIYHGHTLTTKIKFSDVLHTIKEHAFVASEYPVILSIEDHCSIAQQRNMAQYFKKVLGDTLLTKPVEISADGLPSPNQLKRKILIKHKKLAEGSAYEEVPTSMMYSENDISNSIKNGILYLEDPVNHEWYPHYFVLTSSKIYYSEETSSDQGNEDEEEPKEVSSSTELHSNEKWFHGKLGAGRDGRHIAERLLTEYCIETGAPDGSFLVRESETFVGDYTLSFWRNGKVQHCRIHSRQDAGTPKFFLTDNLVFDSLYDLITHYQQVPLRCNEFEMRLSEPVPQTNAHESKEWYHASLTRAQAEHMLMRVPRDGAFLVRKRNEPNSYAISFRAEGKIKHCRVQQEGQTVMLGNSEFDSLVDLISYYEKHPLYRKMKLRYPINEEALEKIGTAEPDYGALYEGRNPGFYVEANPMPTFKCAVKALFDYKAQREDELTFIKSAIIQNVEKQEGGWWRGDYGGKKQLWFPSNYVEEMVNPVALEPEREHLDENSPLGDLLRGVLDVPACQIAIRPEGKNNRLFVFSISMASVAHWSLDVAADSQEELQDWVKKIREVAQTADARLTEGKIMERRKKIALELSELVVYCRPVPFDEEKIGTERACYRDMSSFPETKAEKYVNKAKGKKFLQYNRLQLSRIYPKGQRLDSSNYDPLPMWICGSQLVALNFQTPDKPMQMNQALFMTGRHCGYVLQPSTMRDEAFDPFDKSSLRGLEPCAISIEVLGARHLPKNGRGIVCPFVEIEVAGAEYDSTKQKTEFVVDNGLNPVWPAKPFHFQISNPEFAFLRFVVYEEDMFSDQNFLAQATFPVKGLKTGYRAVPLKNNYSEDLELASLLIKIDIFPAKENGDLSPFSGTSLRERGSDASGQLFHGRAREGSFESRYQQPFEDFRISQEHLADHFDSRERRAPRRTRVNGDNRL
HGIII-sPLA2 inh = Inhibits HGIII-sPLA2 liposome hydrolysis, primary screen | Q9NZ20 | 370,000 compounds, 0.56% hits | inhibition, % at 12.2 µM | QFRET BODIPY PC-A2 liposome hydrolysis, fluorescence | AID 743126;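 active = inhibition above mean plus 3 SD of compounds lying within the high and low control bounds, cut at about 19% in these data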;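 also: 0% = median of test compound wells and 100% = no enzyme DMSO wells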
PLC-beta3 inh = inhibitors of human phospholipase C beta3 | Q01970 | Purified PLC-beta3, fluorogenic substrate, fluorescence | inhibition, % at 12.2 µM | 370,000 compounds, 0.18% hits | AID 720704; in the data active = inhibition above about 11%;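 also: 0% = median of compound wells on plate and 100% = full blocker control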
TbMetRS confirm = confirmation of Trypanosoma brucei MetRS inhibitors; shares compounds with TbMetRS inhib; T. brucei MetRS enzyme, luminescence (ATP depletion); inhibition, % at 11.9 µM; 1,400 compounds, 93% hits; in the data active = inhibition above about 7%
Jurkat tox = counter-screen for T. brucei MetRS inhibitors: Jurkat cell cytotoxicity; inhibition, % at 8.3 µM; shares compounds with TbMetRS inhib; 1,400 compounds, 12% hits; AID 624413; Jurkat cells viability, ATP luminescence; in the data active = inhibition above about 15%;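 also: 0% = vehicle and 100% = reference inhibitor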
TbMetRS FP orth = T. brucei MetRS inhibition, orthogonal assay; shares compounds with TbMetRS inhib; purified T. brucei MetRS, fluorescence polarization; inhibition, % at 11.9 µM; 1,400 compounds, 44% hits; AID 651607; in the data active = inhibition above about 17%;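 also: 0% = vehicle wells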
* hit, by the source's call; i = inactive; · = no result given. This is a sample that favours compounds with a hit; in the whole collection about 1.9% have one here.

SMILES	TbMetRS inhib	PLC-gamma1 inh	HGIII-sPLA2 inh	PLC-beta3 inh	TbMetRS confirm	Jurkat tox	TbMetRS FP orth
O=C(Nc1ccc(OC(F)F)c(Cl)c1)c1cccc(OC(F)F)c1	1.2	·	·	·	·	·	·
O=C(COC(=O)c1n[nH]c2ccccc12)Nc1cccc(S(=O)(=O)N2CCOCC2)c1	0.8	-2.6	-34.2	-6.5	·	·	·
N#Cc1ccc(Cn2ccc3ccc(-c4ccc5ccn(C(=O)C6CCC6)c5c4)cc32)cc1	·	-62.6	2.8	-86.1	·	·	·
C=CCN=C1NC(c2cccc(Cl)c2)C(C(=O)OC)=C(C)N1C (stereo not given)	·	0.8	11.1	-1.0	·	·	·
CCOc1ccc(NC(=O)CC2C(=O)N(C)C(=S)N2CCCc2ccccc2)cc1 (stereo not given)	-0.4	5.0	-10.1	0.9	·	·	·
O=C(O)[C@H]1CCCN1C(=O)c1ccccc1N1C(=O)[C@@H]2Cc3c([nH]c4ccccc34)C(c3cccc(Cl)c3)N2C1=O (stereo not given in full)	8.3*	-49.7	-25.6	-67.5	18.3*	4.2	8.0
CCOC(=O)Cc1nnc(NC(=O)Nc2ccccc2)s1	15.8*	-2.2	-44.4	1.4	23.0*	7.5	15.0
O=C(NCCc1nc2ccccc2[nH]1)c1cccc(Br)c1	18.6*	-0.5	7.5	0.9	29.6*	-4.7	11.8
O=C(CCN1C(=O)/C(=C/c2ccco2)SC1=S)Nc1ccc(O)cc1C(=O)O	-0.1	7.2	-16.2	-49.2	·	·	·
CN(CCO)c1cccc2c1S(=O)(=O)N(Cc1cn(Cc3ccc(Cl)cc3)nn1)Cc1ccccc1O2	·	-1.7	-6.2	-6.5	·	·	·
Nc1[nH]c(C(=O)c2ccccc2)c(-c2ccc(Br)cc2)c1C(=O)c1cccs1	-0.4	-7.9	-12.7	-7.7	·	·	·
O=C(CN1C(=O)CCSc2ccccc21)Nc1ccc(Cl)c(Cl)c1	·	1.0	-9.0	0.8	·	·	·
O=C(COC(=O)c1cnccn1)c1ccc(-c2ccccc2)cc1	0.0	-1.7	-1.6	-4.8	·	·	·
C[C@H](CO)N1C[C@H](C)[C@@H](CN(C)C(=O)Nc2ccc(N3CCN(C)CC3)cc2)OCc2cn(nn2)CCCC1=O	·	-5.0	7.4	-6.3	·	·	·
O=C(NCc1nc2ccccc2[nH]1)C1=C[C@@H](C2CC2)C[C@@H](OCc2ccc(CO)cc2)O1	80.5*	-2.8	-14.6	-2.1	99.2*	-4.3	86.8*
O=C1c2ccccc2C(c2nc3ccccc3[nH]2)N1c1ccccn1 (stereo not given)	6.9*	-26.8	2.4	-34.7	14.3*	7.2	6.9
C=CCOc1c(Br)cc(C2NC(=O)NC(C)=C2C(C)=O)cc1OCC (stereo not given)	7.0*	-6.3	-7.2	-5.0	14.8*	-7.2	6.9
S=c1[nH]cc(-c2ccccc2)n1-c1ccccc1	-0.6	13.0*	19.1	6.2	·	·	·
N#CC1=C(N)Oc2cc(N)ccc2C1c1cc(Br)cs1 (stereo not given)	43.4*	-113.1	9.0	-121.0	3.0	56.2*	11.1
CCOC(=O)[C@@]12CCC3=C1N(CCC3)C(=O)[C@H](CC(=O)NCC13CC4CC(CC(C4)C1)C3)C2	·	-0.5	-4.2	2.4	·	·	·
CCc1nnc(NC(=O)CCC(=O)N2CCN(Cc3ccc(C)cc3C)CC2)s1	0.0	13.7*	-0.7	0.9	·	·	·
Nc1cc(=O)[nH]c(SCC(=O)Nc2cc(Cl)cc(Cl)c2)n1	28.8*	0.0	-6.2	-1.5	48.8*	0.8	27.9*
COc1ccc(/C=N/n2c(=O)[nH]c3c([nH]c4ccc(Cl)cc43)c2=O)cc1CN1CCCCC1	4.1	-40.1	0.0	-66.7	·	·	·
CC(=O)Nc1sc2c(c1C#N)CCCCC2	-0.2	6.3	1.5	-0.6	·	·	·
O=C(Cc1nc2ccccc2[nH]1)c1ccc([N+](=O)[O-])cc1	8.0*	-17.6	-0.1	-37.7	5.8*	10.4	7.4
SMILES	TbMetRS inhib	PLC-gamma1 inh	HGIII-sPLA2 inh	PLC-beta3 inh	TbMetRS confirm	Jurkat tox	TbMetRS FP orth
CSc1cccc(NC(=O)Cn2cnc(S(=O)(=O)N3CCCC3)c2)c1	8.6*	3.3	-3.9	-5.4	19.5*	4.0	4.2
CC(=O)c1cccc(-c2ccnc3c2CC(C(=O)Nc2ccc(Cl)cc2)O3)c1 (stereo not given)	18.7*	5.8	-36.1	6.5	45.6*	21.1*	21.8*
O=C(NC(Cc1ccccc1)c1nc2ccccc2[nH]1)c1ccc(Cl)c([N+](=O)[O-])c1 (stereo not given)	20.2*	2.5	-8.1	3.7	26.4*	10.8	12.2
O=C(NCCCN1CCOCC1)c1cccnc1	-1.1	-1.6	3.4	-0.2	·	·	·
COC(=O)[C@]12C[C@H](CC(=O)NCCC(C)C)C(=O)N(Cc3ccc(Cl)cc3Cl)C1=C[C@H](C(C)C)O[C@@H]2C1CC1	·	3.2	-1.4	4.7	·	·	·
CCCCCCC(=O)Nc1ccc(Br)cn1	1.1	2.9	-1.6	-1.4	·	·	·
N#CC1=C(N)Oc2cc(N)ccc2C1c1cccc(Br)c1 (stereo not given)	34.1*	-56.6	0.7	-73.7	1.7	75.5*	9.6
Cn1c(SCC(=O)Nc2ccc3cn[nH]c3c2)nnc1-c1cnccn1	7.8*	-5.6	0.7	-6.4	14.2*	-4.2	9.0
CC(C)C[C@H]1CNC(=O)C(=O)N1C[C@H](Cc1ccc(O)cc1)NC(=O)Cc1ccccc1	-0.9	-0.7	11.6	1.3	·	·	·
CC#CC(=O)N[C@H]1CC[C@@]23CCCN2C(=O)CCC[C@H]3[C@H]1C	·	-3.1	3.1	0.7	·	·	·
Cc1nnsc1SCCNC(=O)Nc1ccc(Cl)cc1	6.5*	0.5	-1.6	0.7	11.8*	11.4	14.6
COc1ccc2cc(C(=O)CS(=O)(=O)c3ccc(Cl)cc3)c(=O)oc2c1	·	-4.8	7.0	5.4	·	·	·
OC(c1ccccc1)C(O)c1ccccc1 (stereo not given)	-0.2	5.7	4.2	10.8*	·	·	·
COc1ccc(F)cc1-c1cc(C(=O)N2CCc3ccccc3C2)[nH]n1	-0.1	11.1*	6.2	10.7*	·	·	·
COC(=O)Cc1nnn2c1[C@H](C)[C@H](c1cccc(OC)c1OC)OCC2	·	1.1	-5.0	5.5	·	·	·
CCc1nnc(N/N=C/c2c(C)[nH]c3ccccc23)n1N	1.4	10.5*	5.7	9.7	·	·	·
CCN1C(=O)C(CC(=O)Nc2ccc(Br)cc2)N(CCCc2ccccc2)C1=S (stereo not given)	65.7*	8.5	-7.6	9.0	77.1*	8.4	62.2*
Cc1nc2ccccc2n1CCOc1ccccc1	-0.2	-2.1	1.5	-7.5	·	·	·
C[C@H](NC(=O)CCCOc1ccc(Cl)cc1Cl)c1nnc2ccccn12	7.4*	0.3	5.8	-2.4	15.8*	0.6	6.0
O=c1[nH]nc(Cc2ccc(Cl)cc2Cl)c2ccccc12	8.2*	-1.9	-6.6	1.4	39.1*	5.3	20.5*
Cc1ccc(CCNC(=O)CCc2nc3ccccc3[nH]2)cc1	21.3*	1.5	-2.1	1.2	36.6*	-3.6	16.2
Nc1n[nH]c2ccccc12	-0.5	-5.5	8.2	-4.9	·	·	·
CCOC(=O)c1cc2c(nc1N)CC(C)(C)OC2	1.3	-95.0	-1.6	-117.0	·	·	·

Bioassay records: PubChem BioAssay, The Scripps Research Institute Molecular Screening Center
